Reference: ChEMBL document CHEMBL4680373, “Evaluation of 5-(Trifluoromethyl)-1,2,4-oxadiazole-Based Class IIa HDAC Inhibitors for Huntington's Disease” (ACS Med Chem Lett, 2021)
pIC50: −log10 of the molar value.

Legend:
[1] = target: T1, Protein deacetylase HDAC6 (Homo sapiens, UniProt Q9UBN7); assay: Inhibition of HDAC6 (unknown origin) expressed in human HEK-Freestyle cells using Boc-Lys(Ac) as substrate by fluorogenic assay; assay type: cell-based
T1 sequence (Q9UBN7 whole entry): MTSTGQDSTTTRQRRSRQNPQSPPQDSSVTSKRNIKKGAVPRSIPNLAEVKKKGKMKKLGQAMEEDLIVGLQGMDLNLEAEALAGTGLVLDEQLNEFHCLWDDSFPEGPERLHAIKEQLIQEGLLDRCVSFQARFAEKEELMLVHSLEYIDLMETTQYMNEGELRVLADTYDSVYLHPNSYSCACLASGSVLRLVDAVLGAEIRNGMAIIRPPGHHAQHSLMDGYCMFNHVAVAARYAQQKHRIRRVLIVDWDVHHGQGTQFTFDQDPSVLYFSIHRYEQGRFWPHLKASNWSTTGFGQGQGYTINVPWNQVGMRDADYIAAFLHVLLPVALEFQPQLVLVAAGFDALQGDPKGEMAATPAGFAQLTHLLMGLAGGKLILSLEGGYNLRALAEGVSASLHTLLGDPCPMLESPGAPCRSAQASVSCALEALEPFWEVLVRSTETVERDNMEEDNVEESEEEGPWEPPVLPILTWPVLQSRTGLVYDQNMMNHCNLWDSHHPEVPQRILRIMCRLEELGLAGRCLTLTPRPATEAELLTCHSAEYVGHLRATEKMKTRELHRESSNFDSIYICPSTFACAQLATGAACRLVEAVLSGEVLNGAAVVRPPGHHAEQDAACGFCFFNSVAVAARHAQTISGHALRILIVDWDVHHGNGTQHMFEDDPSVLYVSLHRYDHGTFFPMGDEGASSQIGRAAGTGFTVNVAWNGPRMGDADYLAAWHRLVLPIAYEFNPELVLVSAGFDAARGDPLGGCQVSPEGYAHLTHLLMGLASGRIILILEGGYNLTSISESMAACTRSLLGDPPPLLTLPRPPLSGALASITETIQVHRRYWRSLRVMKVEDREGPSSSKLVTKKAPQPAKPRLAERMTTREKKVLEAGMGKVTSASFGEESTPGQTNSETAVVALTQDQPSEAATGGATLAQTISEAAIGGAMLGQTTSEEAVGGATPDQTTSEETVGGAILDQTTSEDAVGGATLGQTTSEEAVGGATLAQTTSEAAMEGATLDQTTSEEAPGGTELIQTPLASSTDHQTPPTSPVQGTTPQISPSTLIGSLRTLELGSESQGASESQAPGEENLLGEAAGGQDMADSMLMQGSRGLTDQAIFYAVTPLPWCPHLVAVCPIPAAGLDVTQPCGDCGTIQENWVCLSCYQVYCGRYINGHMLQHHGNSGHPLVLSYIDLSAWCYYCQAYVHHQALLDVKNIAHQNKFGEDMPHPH
Procedure, shortened: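 HDAC6 was supplied as lysate of HEK cells overexpressing the enzyme. Activity was read with the class I/IIb-specific fluorogenic substrate Boc-Lys-(Ac)-AMC. IC50 is the geometric mean of three experiments.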

Histone deacetylase 4 = Histone deacetylase 4 (Homo sapiens, UniProt P56524); assay: Inhibition of human recombinant HDAC4 at 10 uM incubated for 30 mins by fluorometry
Procedure, shortened: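 Broad selectivity panel of binding, cellular, functional and enzymatic assays run by a contract lab. Each test was done at a single 10 μM concentration and reported as percent inhibition.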

Chain of Histone deacetylase 4 (P56524 whole entry): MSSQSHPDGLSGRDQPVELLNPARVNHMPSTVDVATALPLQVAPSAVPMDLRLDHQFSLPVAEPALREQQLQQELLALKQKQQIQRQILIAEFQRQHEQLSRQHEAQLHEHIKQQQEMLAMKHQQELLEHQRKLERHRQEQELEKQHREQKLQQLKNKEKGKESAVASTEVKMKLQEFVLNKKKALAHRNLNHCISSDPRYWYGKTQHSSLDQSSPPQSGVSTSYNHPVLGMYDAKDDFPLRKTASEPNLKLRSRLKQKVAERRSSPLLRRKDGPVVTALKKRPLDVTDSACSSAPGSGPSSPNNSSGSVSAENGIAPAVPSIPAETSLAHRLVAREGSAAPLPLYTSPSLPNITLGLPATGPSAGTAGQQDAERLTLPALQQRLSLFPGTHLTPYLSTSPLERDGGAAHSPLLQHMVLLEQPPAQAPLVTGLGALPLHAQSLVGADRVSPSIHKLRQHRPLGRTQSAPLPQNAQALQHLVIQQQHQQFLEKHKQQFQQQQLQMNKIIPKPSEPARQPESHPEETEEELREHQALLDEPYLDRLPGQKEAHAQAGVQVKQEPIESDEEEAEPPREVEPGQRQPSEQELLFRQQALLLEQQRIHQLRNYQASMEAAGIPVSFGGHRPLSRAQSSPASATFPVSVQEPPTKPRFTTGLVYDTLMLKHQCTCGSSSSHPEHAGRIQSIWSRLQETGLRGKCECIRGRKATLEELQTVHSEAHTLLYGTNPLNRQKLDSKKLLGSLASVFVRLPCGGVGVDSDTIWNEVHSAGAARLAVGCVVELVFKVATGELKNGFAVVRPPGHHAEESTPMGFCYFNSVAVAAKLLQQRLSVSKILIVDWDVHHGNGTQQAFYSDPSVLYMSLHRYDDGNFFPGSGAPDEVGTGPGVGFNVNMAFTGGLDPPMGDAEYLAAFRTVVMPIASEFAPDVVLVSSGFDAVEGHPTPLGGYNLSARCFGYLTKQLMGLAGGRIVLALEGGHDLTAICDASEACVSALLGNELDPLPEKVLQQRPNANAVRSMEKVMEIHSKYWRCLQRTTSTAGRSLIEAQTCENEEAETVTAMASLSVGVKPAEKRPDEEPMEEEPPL

SMILES: C[C@H](CN1CCC[C@@H]1C)NC(=O)c1ccc(-c2noc(C(F)(F)F)n2)cc1
- pIC50 [1]: 4.66
- inhibition (Histone deacetylase 4): > 80%
